Assay results of several laboratories.
Each line is one published result; the experiments were not run side by side.
Read-out: cell growth or viability

SMILES	cell line	method	time	IC50
COc1cccc2c1C(=O)c1c(O)c3c(c(O)c1C2=O)C[C@@](O)(C(=O)CO)C[C@@H]3O[C@H]1C[C@H](N)[C@H](O)[C@H](C)O1	BT-549	–	48 h	1.5 µg/mL
CC1=C2C[C@H]3[C@@H](CC=C4C[C@@H](O)CC[C@@]43C)[C@@H]2CC[C@]12O[C@@H]1C[C@H](C)CN[C@H]1[C@H]2C	MIA PaCa-2	MTS	96 h	17.1 µM
N.N.[Cl][Pt][Cl]	MIA PaCa-2	resazurin	72 h	5.9 µM
C[C@H]1O[C@H](Oc2c(-c3ccc(O)c(O)c3)oc3cc(O)cc(O)c3c2=O)[C@@H](O)[C@@H](O)[C@@H]1O	SW780	ATP luminescence	72 h	190 µM
N.N.[Cl][Pt][Cl]	PLC	–	48 h	47.2 µM
COc1c2c(cc3c1OCO3)[C@]13C=C[C@H](OC)C[C@@H]1[N@](C2)C[C@H]3OC(=O)c1ccco1	MOLT-4	WST-1	–	> 10 µM
COCCOCOc1cc(OCc2ccc(Br)cc2)c(C(=O)/C=C/c2ccc(C(=O)O)cc2)cc1C12CC3CC(CC(C3)C1)C2	Jurkat	ATP luminescence	24 h	0.84 µM
Cl.O[C@]12C=C(c3nccc4c3[nH]c3ccccc34)[C@@H]3CCN(CCCC/C=C\CC1)C[C@@]31C[C@@H]3/C=C\CCCCN3[C@H]12	BT-549	neutral red	48 h	0.88 µg/mL
COCCOCOc1cc(O)c(-c2cc(-c3ccc(C(=O)O)cc3)n(C)n2)cc1C12CC3CC(CC(C3)C1)C2	Jurkat	ATP luminescence	24 h	4.73 µM
COc1c2c(cc3c1OCO3)[C@]13C=C[C@H](OC)C[C@@H]1[N@](C2)C[C@H]3OC(=O)c1ccoc1	MOLT-4	WST-1	–	> 10 µM
